Test results published in ChEMBL document CHEMBL1124508, “E-ring desoxy analogues of etoposide” (J Med Chem, 1989).
Converted amounts (≈) assume the structure as drawn.

What was measured:
Mus musculus [1] = experiment: Anti-P388 Leukemia activity administered 150 mg/kg intraperitoneally, expressed as percent of the median survival time; format: functional; conditions: route intraperitoneal
Method in brief: (§1)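 P388 leukemia-bearing mice given drug ip on days 1 and 5, with dose expressed per injection. T/C is the median survival time of treated mice as a percent of saline-treated controls. Long-term survivors are mice alive out of total on day 30, when the experiment ended.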

Mus musculus [2] = experiment: Anti-P388 Leukemia activity administered 30 mg/kg intraperitoneally, expressed as percent of the median survival time; format: functional; conditions: route intraperitoneal; method in brief: as §1
HCT cell line [3] = experiment: The inhibition concentration against etoposide resistant HCT/VP35 cell growth after 72 hours; format: functional, cell-based; conditions: Homo sapiens
Method in brief: (§2)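 Panel of human colon lines (HCT-116, etoposide sensitive; HCT/VP35, acquired-resistant; MOSER, inherently resistant) and mouse melanoma B16-F10. Viability is read by crystal violet protein stain, or by XTT vital stain for some HCT/VP35 and HCT-116 runs. IC50 is the dose reducing cell growth by 50% after 72 h versus controls. Values are averages of at least two runs.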

[4] = Inhibitory selectivity against HCT/VP35 and HCT116 cell growth after 72 hours; format: functional, HCT-116
Method in brief: (§3)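 Ratio of the HCT/VP35 IC50 to the HCT-116 IC50, as a measure of overcoming acquired etoposide resistance. The IC50 is the dose giving 50% growth reduction after 72 h versus controls, read by crystal violet or XTT stain. Values are averages of at least two runs.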

B16-F10 [5] = experiment: The inhibition concentration of B16-F10 cell growth after 72 hours; format: functional, cell-based; conditions: Mus musculus, B16-F10, 72 h; method in brief: as §2
Homo sapiens [6] = organism: Homo sapiens; experiment: The inhibition concentration of MOSER cell growth after 72 hours; format: functional; method in brief: as §2
B16-F10 [7] = experiment: In vitro inhibitory concentration against B16-F10 cell growth after 72 hours; format: functional, cell-based; conditions: Mus musculus, B16-F10, 72 h; method in brief: as §2
HCT cell line [8] = experiment: In vitro inhibitory concentration against etoposide resistant HCT/VP35 cell growth after 72 hours; format: functional, cell-based; conditions: Homo sapiens; method in brief: as §2
Mus musculus [9] = experiment: Percent median survival time (T/C) of mice when administered intraperitoneally at dose 40 mg/kg; format: functional; conditions: route intraperitoneal; method in brief: as §1
Mus musculus [10] = experiment: Percent median survival time (T/C) of mice when administered intraperitoneally at dose 20 mg/kg; format: functional; conditions: route intraperitoneal; method in brief: as §1
HCT-116 [11] = experiment: In vitro inhibitory concentration against etoposide sensitive HCT116 cell growth after 72 hours; format: functional, cell-based; conditions: Homo sapiens, HCT-116, 72 h; method in brief: as §2
Homo sapiens [12] = organism: Homo sapiens; experiment: In vitro inhibitory concentration against MOSER cell growth after 72 hours; format: functional; method in brief: as §2
Mus musculus [13] = experiment: Maximum percent median survival time of mice when administered intraperitoneally at dose 60 mg/kg; format: functional; conditions: route intraperitoneal
Mus musculus [14] = experiment: Number of long time survivors (mice alive/total) when administered intraperitoneally at dose 60 mg/kg when tested in 4 mice; format: functional; conditions: route intraperitoneal; method in brief: as §1
Mus musculus [15] = experiment: Percent median survival time (T/C) of mice when administered intraperitoneally at dose 80 mg/kg; format: functional; conditions: route intraperitoneal; method in brief: as §1
Mus musculus [16] = experiment: Number of long time survivors (mice alive/total) when administered intraperitoneally at dose 80 mg/kg when tested in 4 mice; format: functional; conditions: route intraperitoneal; method in brief: as §1
Mus musculus [17] = experiment: Anti-P388 Leukemia activity administered 50 mg/kg intraperitoneally, expressed as percent of the median survival time; format: functional; conditions: route intraperitoneal; method in brief: as §1
HCT-116 [18] = experiment: The inhibition concentration against etoposide sensitive HCT116 cell growth after 72 hours; format: functional, cell-based; conditions: Homo sapiens, HCT-116, 72 h; method in brief: as §2
Mus musculus [19] = experiment: Anti-P388 Leukemia activity administered 200 mg/kg intraperitoneally, expressed as percent of the median survival time; format: functional; conditions: route intraperitoneal; method in brief: as §1
[20] = Inhibitory selectivity against HCT/VP35 and HCT116 cell growth after 72 hr IC50 value for etoposide in the parenthesis; format: functional, HCT-116; method in brief: as §3
Mus musculus [21] = experiment: Percent median survival time (T/C) of mice when administered intraperitoneally at dose 120 mg/kg; format: functional; conditions: route intraperitoneal; method in brief: as §1

COc1cc(OC)cc([C@@H]2c3cc4c(cc3[C@@H](O[C@@H]3O[C@@H]5CO[C@@H](C)O[C@H]5[C@H](O)[C@H]3O)[C@H]3COC(=O)[C@H]23)OCO4)c1
T/C (Mus musculus [1]): 175
T/C (Mus musculus [2]): 125
IC50 (HCT cell line [3]): 3.4 µg/mL (≈ 5.94 µM)
Selectivity [4]: 0.47
IC50 (B16-F10 [5]): 25 µg/mL (≈ 43.7 µM)
IC50 (Homo sapiens [6]): 45.5 µg/mL (≈ 79.5 µM)

COc1cc([C@@H]2c3cc4c(cc3[C@@H](O[C@@H]3O[C@@H]5CO[C@@H](C)O[C@H]5[C@H](O)[C@H]3O)[C@H]3COC(=O)[C@H]23)OCO4)ccc1O
IC50 (B16-F10 [7]): 20.1 µg/mL (≈ 36 µM)
IC50 (HCT cell line [8]): 5.4 µg/mL (≈ 9.67 µM)
T/C (Mus musculus [9]): 245
T/C (Mus musculus [10]): 190
IC50 (HCT-116 [11]): 15.4 µg/mL (≈ 27.6 µM)
Selectivity [4]: 12.3
IC50 (Homo sapiens [12]): 46.5 µg/mL (≈ 83.3 µM)

COC1=CC([C@@H]2c3cc4c(cc3[C@@H](O[C@@H]3O[C@@H]5CO[C@@H](C)O[C@H]5[C@H](O)[C@H]3O)[C@H]3COC(=O)[C@@H]32)OCO4)=CC(=O)C1=O
Max T/C (Mus musculus [13]): >595
T/C (Mus musculus [9]): 274
LTS (Mus musculus [14]): 2
T/C (Mus musculus [15]): >621
LTS (Mus musculus [16]): 3

C[C@@H]1OC[C@H]2O[C@@H](O[C@@H]3c4cc5c(cc4[C@@H](c4ccc(O)cc4)[C@H]4C(=O)OC[C@@H]43)OCO5)[C@H](O)[C@@H](O)[C@@H]2O1
T/C (Mus musculus [17]): 145
IC50 (HCT-116 [18]): 62.7 µg/mL (≈ 119 µM)
IC50 (HCT cell line [3]): 85.1 µg/mL (≈ 161 µM)
T/C (Mus musculus [19]): 175
Selectivity [20]: 1.4
IC50 (B16-F10 [5]): 43.4 µg/mL (≈ 82.1 µM)
IC50 (Homo sapiens [6]): 42.9 µg/mL (≈ 81.2 µM)

COc1cc([C@@H]2c3cc4c(cc3[C@@H](O[C@@H]3O[C@@H]5CO[C@@H](C)O[C@H]5[C@H](O)[C@H]3O)[C@H]3COC(=O)[C@H]23)OCO4)cc(OC)c1O [ETOPOSIDE]
T/C (Mus musculus [21]): 447
